Measurements pooled from the literature.
Target: Mitogen-activated protein kinase kinase kinase 14 (MAP3K14, Homo sapiens, UniProt Q99558)

Compound	assay	setting	quantity	result
CCCOc1ccc([C@H]2[C@H](C(=O)O)[C@@H](c3ccc4c(c3)OCO4)CN2CC(=O)Nc2c(CC)cccc2CC)cc1	cell-free assay, competition with immobilised ligand	1 µM	remaining binding	85%
N#CCCc1ccc2c(c1)-c1[nH]c3ccc([N+](=O)[O-])cc3c1CC(=O)N2	cell-free assay	0.5 µM	remaining signal	161%
C[C@@H](c1cccc(C#N)c1)n1cc(Cl)cc(C(N)=O)c1=N	cell-free assay, competition with immobilised ligand	1 µM	remaining binding	93%
C[C@@H]1CCN(c2nccc(-c3cnn4ncccc34)n2)C1	binding, competition with immobilised ligand	1 µM	remaining binding	72%
CC(C)(C)c1nc2c(s1)c1nc(N)ncc1c1ccc(NS(=O)(=O)c3c(F)cccc3F)c(F)c12	enzyme activity, inhibitor, radiometric	1 µM	remaining activity	104%
CC(C)(O)[C@H]1CC[C@H](Nc2ccc3ncc(-c4cccc(C(F)(F)F)c4)n3n2)CC1	enzyme activity, inhibitor	1 µM	remaining activity	114%
CC(C)(C)c1nc(-c2cccc(NS(=O)(=O)c3c(F)cccc3F)c2F)c(-c2ccnc(N)n2)s1	enzyme activity, inhibitor, radiometric	1 µM	remaining activity	100%
Nc1ncnc2occ(-c3ccc(NC(=O)Nc4cc(C(F)(F)F)ccc4F)cc3)c12	cell-free assay, inhibitor	20 µM	remaining signal	93%
